ChEMBL document CHEMBL1165943, “Design and synthesis of new anticancer pyrimidines with multiple-kinase inhibitory effect” (Bioorg Med Chem, 2010)

Assays:
[1] = system: ACHN; assay: Cytotoxicity against human ACHN cells assessed as cell growth at 1 uM after 48 hrs by sulforhodamine B assay; type: functional; conditions: read-out: Activity
Method in brief: (§1)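 Cells grown in RPMI 1640 with 5% FBS and 2 mM L-glutamine, seeded at 5,000–40,000 cells/well by doubling time. Time-zero plates TCA-fixed after 24 h. Five concentrations (10-fold or half-log dilutions from DMSO stock) added; 48 h at 37 °C, 5% CO2. Cold TCA fixation (final 10%, 60 min, 4 °C), 0.4% SRB stain, dye solubilized in 10 mM trizma base, A515.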

[2] = system: HOP-62; assay: Cytotoxicity against human HOP62 cells assessed as cell growth at 0.01 uM after 48 hrs by sulforhodamine B assay; type: functional; conditions: HOP-62, 48 h, read-out: Activity
[3] = system: HCT-116; assay: Cytotoxicity against human HCT116 cells assessed as cell growth at 100 nM after 48 hrs by sulforhodamine B assay; type: functional; conditions: HCT-116, 48 h, read-out: Activity
[4] = system: SF-539; assay: Cytotoxicity against human SF539 cells assessed as cell growth at 1 uM after 48 hrs by sulforhodamine B assay; type: functional; conditions: SF-539, 48 h, read-out: Activity
[5] = system: NCI-H522; assay: Cytotoxicity against human NCI-H522 cells assessed as cell growth at 0.01 uM after 48 hrs by sulforhodamine B assay; type: functional; conditions: NCI-H522, 48 h, read-out: Activity
[6] = system: SK-MEL-5; assay: Cytotoxicity against human SK-MEL-5 cells assessed as cell growth at 10 uM after 48 hrs by sulforhodamine B assay; type: functional; conditions: SK-MEL-5, 48 h, read-out: Activity
[7] = system: MDA-MB-435; assay: Cytotoxicity against human MDA-MB-435 cells assessed as cell growth at 0.001 uM after 48 hrs by sulforhodamine B assay; type: functional; conditions: MDA-MB-435, 48 h, read-out: Activity
[8] = system: SNB-75; assay: Cytotoxicity against human SNB75 cells assessed as cell growth at 100 nM after 48 hrs by sulforhodamine B assay; type: functional; conditions: SNB-75, 48 h, read-out: Activity
[9] = system: MOLT-4; assay: Cytotoxicity against human MOLT4 cells assessed as cell growth at 0.01 uM after 48 hrs by sulforhodamine B assay; type: functional; conditions: MOLT-4, 48 h, read-out: Activity
[10] = system: UACC-257; assay: Cytotoxicity against human UACC257 cells assessed as cell growth at 0.001 uM after 48 hrs by sulforhodamine B assay; type: functional; conditions: UACC-257, 48 h, read-out: Activity
[11] = system: SK-MEL-5; assay: Cytotoxicity against human SK-MEL-5 cells assessed as cell growth at 0.001 uM after 48 hrs by sulforhodamine B assay; type: functional; conditions: SK-MEL-5, 48 h, read-out: Activity
[12] = system: UO-31; assay: Cytotoxicity against human UO31 cells assessed as cell growth at 0.001 uM after 48 hrs by sulforhodamine B assay; type: functional; conditions: UO-31, 48 h, read-out: Activity
[13] = system: MDA-MB-231; assay: Growth inhibition of human MDA-MB-231 cells after 48 hrs by sulforhodamine B assay; type: functional, cell-based; conditions: MDA-MB-231, 48 h
Method in brief: (§2)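 Cells grown in RPMI 1640 with 5% FBS and 2 mM L-glutamine, seeded at 5,000–40,000 cells/well according to doubling time. After 24 h, time-zero plates are TCA-fixed. Five concentrations (10-fold or ½log dilutions, DMSO stocks) are applied for 48 h at 37 °C, 5% CO₂. Cells are TCA-fixed, SRB-stained and read at 515 nm. IC₅₀ is taken from [(Ti−Tz)/(C−Tz)]×100 = 50.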

[14] = system: HCT-15; assay: Cytotoxicity against human HCT15 cells assessed as cell growth at 1 uM after 48 hrs by sulforhodamine B assay; type: functional; conditions: HCT-15, 48 h, read-out: Activity
[15] = system: MDA-MB-231; assay: Cytotoxicity against human MDA-MB-231 cells assessed as cell growth at 0.001 uM after 48 hrs by sulforhodamine B assay; type: functional; conditions: MDA-MB-231, 48 h, read-out: Activity
[16] = system: SF-268; assay: Growth inhibition of human SF268 cells after 48 hrs by sulforhodamine B assay; type: functional, cell-based; conditions: SF-268, 48 h; for CC50: read-out: LC50 (the source's name); method in brief: as §2
[17] = system: COLO 205; assay: Cytotoxicity against human COLO205 cells assessed as cell growth at 0.001 uM after 48 hrs by sulforhodamine B assay; type: functional; conditions: COLO 205, 48 h, read-out: Activity; method in brief: as §1
[18] = system: NCI-H322M; assay: Growth inhibition of human NCI-H322M cells after 48 hrs by sulforhodamine B assay; type: functional, cell-based; conditions: for CC50: read-out: LC50 (the source's name); method in brief: as §2
[19] = system: M14; assay: Cytotoxicity against human M14 cells assessed as cell growth at 0.01 uM after 48 hrs by sulforhodamine B assay; type: functional; conditions: M14, 48 h, read-out: Activity
[20] = system: SK-OV-3; assay: Cytotoxicity against human SKOV3 cells assessed as cell growth at 1 uM after 48 hrs by sulforhodamine B assay; type: functional; conditions: SK-OV-3, 48 h, read-out: Activity
[21] = system: HL-60(TB); assay: Cytotoxicity against human HL-60(TB) cells assessed as cell growth at 100 nM after 48 hrs by sulforhodamine B assay; type: functional; conditions: HL-60, 48 h, read-out: Activity
Method in brief: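 Five-concentration HL-60(TB) test in RPMI 1640 with 5% FBS and 2 mM L-glutamine. Cells are plated at 5,000–40,000/well and a TCA-fixed time-zero plate is read at drug addition after 24 h. Drug is dissolved in DMSO and given as five 10-fold or ½log dilutions for 48 h at 37 °C, 5% CO2. Settled cells are fixed with TCA, stained with SRB and read at 515 nm.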

[22] = system: MDA-MB-435; assay: Cytotoxicity against human MDA-MB-435 cells assessed as cell growth at 10 uM after 48 hrs by sulforhodamine B assay; type: functional; conditions: MDA-MB-435, 48 h, read-out: Activity
[23] = system: SF-268; assay: Cytotoxicity against human SF268 cells assessed as cell growth at 0.01 uM after 48 hrs by sulforhodamine B assay; type: functional; conditions: SF-268, 48 h, read-out: Activity
[24] = system: HCT-15; assay: Cytotoxicity against human HCT15 cells assessed as cell growth at 0.01 uM after 48 hrs by sulforhodamine B assay; type: functional; conditions: HCT-15, 48 h, read-out: Activity
[25] = system: A549; assay: Growth inhibition of human A549 cells after 48 hrs by sulforhodamine B assay; type: functional, cell-based; conditions: A549, 48 h; for CC50: read-out: LC50 (the source's name)
Method in brief: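 Five-dose SRB assay. Cells in RPMI 1640 with 5% FBS and 2 mM L-glutamine were seeded at 5,000–40,000 cells/well, with a TCA-fixed time-zero plate (Tz) taken at 24 h. Compound stocks were in DMSO, serially diluted 10-fold or ½-log to five concentrations, and incubated 48 h at 37 °C. Plates were stained with SRB and read at 515 nm. IC₅₀ was taken where [(Ti−Tz)/(C−Tz)]×100 = 50.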

[26] = system: KM12; assay: Cytotoxicity against human KM12 cells assessed as cell growth at 10 uM after 48 hrs by sulforhodamine B assay; type: functional; conditions: KM12, 48 h, read-out: Activity
[27] = system: NCI-H460; assay: Cytotoxicity against human NCI-H460 cells assessed as cell growth at 0.01 uM after 48 hrs by sulforhodamine B assay; type: functional; conditions: NCI-H460, 48 h, read-out: Activity

Row | SMILES | growth at 1 µM [1] [%] | growth at 0.01 µM [2] [%] | growth at 0.1 µM [3] [%] | growth at 1 µM [4] [%] | growth at 0.01 µM [5] [%] | growth at 10 µM [6] [%] | growth at 0.001 µM [7] [%] | growth at 0.1 µM [8] [%] | growth at 0.01 µM [9] [%] | growth at 0.001 µM [10] [%] | growth at 0.001 µM [11] [%] | growth at 0.001 µM [12] [%] | IC50 [13] [µM] | LC50 [13] [µM] | TGI [13] [µM] | growth at 1 µM [14] [%] | growth at 0.001 µM [15] [%] | GI50 [16] [µM] | IC50 [16] [µM] | TGI [16] [µM] | further results
1 | CC(=O)Nc1cccc(-c2ccc(-c3ccnc(NC(=O)Nc4cc(C(F)(F)F)cc(C(F)(F)F)c4)n3)cn2)c1.Cl | 20 | 92 | 72 | 37 | 77 | 100 | 97 | 67 | 90 | 94 | 96 | 90 | 3.72 | 62 | 19.7 | 18 | 102 | 4.92 | 4.92 | 23.9 | GI50 [13]: 3.72 µM; CC50 [16]: 98.7 µM; growth at 0.001 µM [17]: 103%; GI50 [18]: 2.17 µM; IC50 [18]: 2.17 µM; TGI [18]: 14.6 µM; CC50 [18]: 68.8 µM; growth at 0.01 µM [19]: 92%; growth at 1 µM [20]: 65%; growth at 0.1 µM [21]: 80%; growth at 10 µM [22]: -27%; growth at 0.01 µM [23]: 95%; growth at 0.01 µM [24]: 91%; GI50 [25]: 1.48 µM; IC50 [25]: 1.48 µM; TGI [25]: 12.6 µM; CC50 [25]: 41.9 µM; growth at 10 µM [26]: 100%; growth at 0.01 µM [27]: 93%
2 | CC(=O)c1ccccc1-c1ccc(-c2ccnc(NC(=O)Nc3cc(N4CCOCC4)cc(C(F)(F)F)c3)n2)cn1 | 42 | 100 | 86 | 45 | 103 | 68 | 98 | 89 | 76 | 89 | 99 | 85 | 3.1 | > 100 | > 100 | 88 | 101 | > 100 | 40.2 | > 100 | CC50 [16]: > 100 µM; growth at 0.001 µM [17]: 109%; GI50 [18]: > 100 µM; IC50 [18]: > 100 µM; TGI [18]: > 100 µM; CC50 [18]: > 100 µM; growth at 0.01 µM [19]: 95%; growth at 1 µM [20]: 48%; growth at 0.1 µM [21]: 73%; growth at 10 µM [22]: 91%; growth at 0.01 µM [23]: 90%; growth at 0.01 µM [24]: 98%; GI50 [25]: > 100 µM; IC50 [25]: > 100 µM; TGI [25]: > 100 µM; CC50 [25]: > 100 µM; growth at 10 µM [26]: 82%; growth at 0.01 µM [27]: 110%
